Screening results (PubChem)
The full list was thinned out, with hits kept by preference.
IDH1 R132H inh – inhibitors of human IDH1 R132H; IDH1 R132H reductase, diaphorase/resazurin fluorescence, 60 min; 70,000 tested, 0.18% active; AID 624101; inhibition, % at 10 µM; in the data active = inhibition above about 34%;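 also: 0% = DMSO and 100% = no enzyme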
Target sequence (O75874 whole entry R132H): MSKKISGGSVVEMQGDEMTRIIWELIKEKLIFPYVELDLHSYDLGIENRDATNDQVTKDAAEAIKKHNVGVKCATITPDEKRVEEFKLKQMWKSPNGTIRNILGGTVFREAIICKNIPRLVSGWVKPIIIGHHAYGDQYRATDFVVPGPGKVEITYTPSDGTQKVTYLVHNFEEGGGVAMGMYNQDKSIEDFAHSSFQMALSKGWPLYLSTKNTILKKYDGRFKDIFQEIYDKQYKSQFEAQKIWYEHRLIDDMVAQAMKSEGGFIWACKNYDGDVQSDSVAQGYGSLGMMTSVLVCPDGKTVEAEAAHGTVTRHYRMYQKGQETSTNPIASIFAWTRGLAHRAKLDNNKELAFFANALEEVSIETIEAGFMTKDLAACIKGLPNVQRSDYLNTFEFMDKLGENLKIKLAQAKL
T cruzi growth-1 – blocks T. cruzi growth in NIH3T3 culture. 77,000 tested, 5.9% active. inhibition, % at 8.34 µM. T. cruzi beta-gal in NIH3T3, GalScreen luminescence, 90 h;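 active = mean inhibition above about 93%, with at least 55% of replicates each passing it, limit read from the data, passing the limit was not always enough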
KDM4C inh – KDM4C (human) demethylase inhibition | Q9H3R0 | GST-KDM4C 2-372, H3K9me3 peptide, LANCE TR-FRET | inhibition, % at 12.5 µM | 96,000 tested, 0.15% active;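 active = mean replicate inhibition above about 25%, with at least 55% of replicates also reaching it, limit read from the data, passing the limit was not always enough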
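Material: N-terminal GST-fused human GASC-1 (KDM4C) fragment, residues 2-372. Input: 10 nM enzyme. Incubation: enzyme reaction 30 min, then detection 60 min, both room temperature. Doses: one test concentration per compound. Read-out basis: inhibition from TR-FRET ratio decrease. Detection: LANCE TR-FRET, excitation 340 nm, emissions 618 and 671 nm.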
T cruzi growth-2 – blocks T. cruzi growth in NIH3T3 host cells; shares compounds with T cruzi growth-1; T. cruzi beta-gal in NIH3T3, GalScreen luminescence, 90 h; inhibition, % at 8.35 µM; 5,600 tested, 72% active;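 active = mean replicate inhibition above about 95% and at least 55% of replicates individually reaching it, limit read from the data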
T cruzi growth-3 – blocks T. cruzi growth in NIH3T3 host cells. shares compounds with T cruzi growth-1. T. cruzi beta-gal in NIH3T3, GalScreen luminescence, 90 h. inhibition, % at 2.09 µM. 5,600 tested, 21% active. AID 651740;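 active = mean inhibition above about 95%, with at least 55% of replicates also reaching it, limit read from the data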;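 also: plate controls were neutral control median for no effect and positive control median for full effect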
NIH3T3 tox – cytotoxicity in mouse NIH/3T3 fibroblasts; AID 651742; NIH/3T3 viability, CellTiter-Glo ATP luminescence, 90 h; shares compounds with T cruzi growth-1; 5,600 tested, 14% active; cytotoxicity (signal decrease), % at 8.35 µM;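 active = mean signal decrease across replicates above about 35% based on untreated-well scatter, with enough replicates individually passing, limit read from the data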;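 also: 0% = median of neutral control wells and 100% = median of positive control wells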
NIH3T3 tox 2 – kills mouse NIH/3T3 fibroblasts; shares compounds with T cruzi growth-1; 5,600 tested, 56% active; NIH/3T3 viability, CellTiter-Glo ATP luminescence, 90 h; inhibition, % at 24.9 µM;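 active = mean loss of cell viability signal at or above a set limit, and enough replicates individually reaching it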;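 also: 0% = median of neutral control wells and 100% = median of positive control wells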
Starred values were filed as active, the others as inactive; u = inconclusive; x = not tested or not shown.

SMILES	IDH1 R132H inh	T cruzi growth-1	KDM4C inh	T cruzi growth-2	T cruzi growth-3	NIH3T3 tox	NIH3T3 tox 2
Cc1oc2nc(SCC(=O)N3CCCCC3)nc(N)c2c1C	-0.1	x	x	x	x	x	x
C[C@H](CO)N1C[C@H](C)[C@@H](CN(C)C(=O)Nc2ccccc2)OCCCC[C@H](C)Oc2ccc(NC(=O)Nc3ccccc3)cc2C1=O	-2.1	101.9*	-1.9	106.6*	7.9	23.1	5.1
C[C@@H]1CN([C@@H](C)CO)C(=O)c2cc(C#CC3CCCCC3)cnc2O[C@@H]1CN(C)S(=O)(=O)c1cccc(F)c1	0.2	x	-2.2	x	x	x	x
COc1ccc(S(=O)(=O)Nc2ccc3c(c2)C(=O)N([C@@H](C)CO)C[C@@H](C)[C@@H](CN(C)C(=O)Nc2c(C)noc2C)OCCCC[C@H](C)O3)cc1	0.6	7.3	3.4	x	x	x	x
C[C@@H]1CCCCO[C@H](CN(C)C(=O)c2ccccc2)[C@H](C)CN([C@@H](C)CO)C(=O)c2cc(NC(=O)CCCCCC(=O)Nc3ccccc3N)ccc2O1	x	98.6*	1.4	106.5*	102.8*	4.8	2.2
COc1ccccc1S(=O)(=O)N1CC[C@@H]2[C@H]1c1cc(-c3ccccc3)ccc1N(C)[C@H]2CO	x	89.0	-2.9	x	x	x	x
O=C(Cc1cccnc1)N1CC2(C1)[C@H](c1ccccc1)[C@@H](CO)N2C(=O)C1CC1	x	x	-1.2	x	x	x	x
C[C@H]1CN([C@@H](C)CO)C(=O)Cc2cc(NC(=O)Nc3ccc4c(c3)OCO4)ccc2O[C@@H]1CN(C)S(=O)(=O)c1ccc(Cl)cc1	0.7	10.8	-0.6	x	x	x	x
COCC#Cc1ccc2c(c1)O[C@@H](CN(C)Cc1ccc3c(c1)OCO3)[C@H](C)CN([C@@H](C)CO)S2(=O)=O	-1.6	x	0.5	x	x	x	x
C/C=C/c1ccc2c(c1)O[C@@H](CN(C)C(=O)Nc1cccc(F)c1)[C@@H](C)CN([C@@H](C)CO)S2(=O)=O	-4.0	-53.4	-0.3	x	x	x	x
C[C@H]1CN([C@@H](C)CO)S(=O)(=O)c2ccc(C3=CCCCC3)cc2O[C@@H]1CN(C)C(=O)c1ccc(F)cc1	x	114.6*	2.2	110.2*	102.4*	47.0*	95.9*
CCCN(C)C[C@@H]1Oc2ncc(-c3cccnc3)cc2C(=O)N([C@H](C)CO)C[C@@H]1C	-0.2	31.5	-1.0	x	x	x	x
C[C@H]1CCCCO[C@@H](CN(C)C(=O)NC2CCCCC2)[C@@H](C)CN([C@@H](C)CO)C(=O)c2cc(NS(=O)(=O)c3ccccc3)ccc2O1	5.0	102.5*	-0.9	79.9	35.9	10.2	11.1
C[C@H](O)C#Cc1ccc2c(c1)O[C@H](CN(C)Cc1ccccc1)[C@H](C)CN([C@@H](C)CO)S2(=O)=O	-4.7	-154.8	x	x	x	x	x
CN(C)C(=O)c1cccc(-c2ccc3c(c2)[C@H]2[C@H](CCN2C(=O)C2CCOCC2)[C@H](CO)N3)c1	x	92.2	1.2	x	x	x	x
CO/N=C(\C(=O)N[C@@H]1C(=O)N2C(C(=O)O)=C(COC(C)=O)CS[C@H]12)c1csc(N)n1	-0.2	x	x	x	x	x	x
CCCN(C)C[C@H]1Oc2cc(C#Cc3ccccn3)ccc2S(=O)(=O)N([C@@H](C)CO)C[C@H]1C	-0.1	-7.7	-1.3	x	x	x	x
COc1cccc(-c2ccc3c(c2)[C@H]2[C@H](CCN2C(=O)CN2CCOCC2)[C@@H](CO)N3)c1	x	u	-1.0	87.2	33.7	-8.7	-2.4
C[C@H](CO)N1C[C@H](C)[C@H](CN(C)C(=O)Nc2ccc(F)cc2)OCCCC[C@H](C)Oc2ccc(NC(=O)NC3CCCCC3)cc2C1=O	x	102.4*	0.2	106.3*	71.1	12.3	10.6
COc1ccc(-c2ccc([C@H]3[C@@H](CO)N4CCCCN(C(=O)c5ccc(F)cc5)C[C@H]34)cc2)cc1	x	94.5	0.3	x	x	x	x
OC[C@@H]1[C@H](c2ccc(-c3ccccc3F)cc2)[C@@H]2CN(Cc3cccnc3)CCCCN12	x	89.2	0.6	x	x	x	x
CCCC(=O)Nc1ccc2c(c1)C(=O)N(C)C[C@H](OC)[C@H](C)CN(Cc1cccc(F)c1)[C@@H](C)CO2	0.2	2.2	-0.7	x	x	x	x
C[C@@H]1CCCCO[C@@H](CN(C)CC2CCCCC2)[C@H](C)CN([C@@H](C)CO)C(=O)c2cc(NC(=O)CCC(F)(F)F)ccc2O1	0.0	u	1.3	u	19.8	8.8	18.0
COc1ccc(CN(C)C[C@H]2Oc3ccc(NS(=O)(=O)c4ccc(Cl)cc4)cc3CC(=O)N([C@@H](C)CO)C[C@@H]2C)cc1	0.4	106.6*	1.9	96.6*	79.2	4.6	85.7*
